Assay results taken from ChEMBL document CHEMBL1146567, “Isolation and structure of ruprechstyril from Ruprechtia tangarana” (2003).
Values after ≈ are worked out from the molar mass of the structure shown. Active and inactive are the calls of the source. The rule behind the calls is not given here.

Tests used:
[1] = test system: Stenotrophomonas maltophilia; test: Antimicrobial activity against Stenotrophomonas maltophilia up to 64 ug/mL by broth microdilution susceptibility assay; assay type: functional, organism-based
How it was run: (§1)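 Broth microdilution susceptibility testing. Growth inhibition read-out is reported as the minimum inhibitory concentration, in μg/mL.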

Enterococcus faecalis [2] = test: Antimicrobial activity against Enterococcus faecalis up to 64 ug/mL by broth microdilution susceptibility assay; assay type: functional, organism-based; how it was run: as §1
Enterobacter cloacae = test: Antimicrobial activity against Enterobacter cloacae up to 64 ug/mL by broth microdilution susceptibility assay; assay type: functional, organism-based; how it was run: as §1
P388 = test: Cytotoxicity against mouse P388 cells; assay type: functional
Cryptococcus neoformans = test: Antimicrobial activity against Cryptococcus neoformans up to 64 ug/mL by broth microdilution susceptibility assay; assay type: functional, organism-based; how it was run: as §1
Micrococcus luteus [3] = test: Antimicrobial activity against Micrococcus luteus up to 64 ug/mL by broth microdilution susceptibility assay; assay type: functional, organism-based; how it was run: as §1
Neisseria gonorrhoeae = test: Antimicrobial activity against Neisseria gonorrhoeae up to 64 ug/mL by broth microdilution susceptibility assay; assay type: functional, organism-based; how it was run: as §1
Candida albicans = test: Antimicrobial activity against Candida albicans up to 64 ug/mL by broth microdilution susceptibility assay; assay type: functional, organism-based; how it was run: as §1
Escherichia coli = test: Antimicrobial activity against Escherichia coli up to 64 ug/mL by broth microdilution susceptibility assay; assay type: functional, organism-based; how it was run: as §1
Streptococcus pneumoniae = test: Antimicrobial activity against Streptococcus pneumoniae up to 64 ug/mL by broth microdilution susceptibility assay; assay type: functional, organism-based; how it was run: as §1
Staphylococcus aureus = test: Antimicrobial activity against Staphylococcus aureus up to 64 ug/mL by broth microdilution susceptibility assay; assay type: functional, organism-based; how it was run: as §1
Micrococcus luteus [4] = test: Antimicrobial activity against Micrococcus luteus by broth microdilution susceptibility assay; assay type: functional
How it was run: (§2)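 Broth microdilution susceptibility testing; the value recorded is the minimum inhibitory concentration of growth, given in μg/mL, and sometimes reported as a range.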

Enterococcus faecalis [5] = test: Antimicrobial activity against Enterococcus faecalis by broth microdilution susceptibility assay; assay type: functional; how it was run: as §2

CCCCCc1cc2cc(OC)cc(O)c2c(=O)[nH]1
Activity [1]: inactive
Activity (Enterococcus faecalis [2]): inactive
Activity (Enterobacter cloacae): inactive
Activity (P388): inactive
Activity (Cryptococcus neoformans): inactive
Activity (Micrococcus luteus [3]): inactive
Activity (Neisseria gonorrhoeae): inactive
Activity (Candida albicans): inactive
Activity (Escherichia coli): inactive
Activity (Streptococcus pneumoniae): inactive
Activity (Staphylococcus aureus): inactive

COc1cc(C)c(C(=O)Oc2cc(C)c(C(=O)O)c(OC)c2)c(O)c1
Activity [1]: inactive
Activity (Enterococcus faecalis [2]): inactive
Activity (Enterobacter cloacae): inactive
Activity (P388): inactive
Activity (Cryptococcus neoformans): inactive
Activity (Micrococcus luteus [3]): inactive
Activity (Neisseria gonorrhoeae): inactive
Activity (Candida albicans): inactive
Activity (Escherichia coli): inactive
Activity (Streptococcus pneumoniae): inactive
Activity (Staphylococcus aureus): inactive

COC(=O)[C@]12Oc3ccc(-c4ccc5c(c4O)C(=O)C4=C(O)C[C@@H](C)[C@H](O)[C@@]4(C(=O)OC)O5)c(O)c3C(=O)C1=C(O)C[C@@H](C)[C@@H]2O [SECALONIC ACID A]
EC50 (P388; read-out: ED50 (the source's name)): 3.5 mg/L (≈ 5.48 µM)
MIC (Micrococcus luteus [4]): 4 mg/L (≈ 6.26 µM)
MIC (Enterococcus faecalis [5]): 32 mg/L (≈ 50.1 µM)

CC[C@H](/C=C/[C@@H](C)[C@H]1CC[C@H]2[C@@H]3CC=C4C[C@@H](O)CC[C@]4(C)[C@H]3CC[C@]12C)C(C)C
Activity (P388): inactive

COc1c(OC)c2oc(=O)c3cc(O)c(OC)c4oc(=O)c(c1O)c2c43
Activity [1]: inactive
Activity (Enterococcus faecalis [2]): inactive
Activity (Enterobacter cloacae): inactive
Activity (P388): inactive
Activity (Cryptococcus neoformans): inactive
Activity (Micrococcus luteus [3]): inactive
Activity (Neisseria gonorrhoeae): inactive
Activity (Candida albicans): inactive
Activity (Escherichia coli): inactive
Activity (Streptococcus pneumoniae): inactive
Activity (Staphylococcus aureus): inactive

COC(=O)c1cc(O)cc(OC)c1Oc1cc(C)cc(O)c1C(=O)OC
Activity [1]: inactive
Activity (Enterococcus faecalis [2]): inactive
Activity (Enterobacter cloacae): inactive
Activity (P388): inactive
Activity (Cryptococcus neoformans): inactive
Activity (Micrococcus luteus [3]): inactive
Activity (Neisseria gonorrhoeae): inactive
Activity (Candida albicans): inactive
Activity (Escherichia coli): inactive
Activity (Streptococcus pneumoniae): inactive
Activity (Staphylococcus aureus): inactive

COc1cc(C)c2c(=O)c3c(O)cc(OC)cc3oc2c1
Activity [1]: inactive
Activity (Enterococcus faecalis [2]): inactive
Activity (Enterobacter cloacae): inactive
Activity (P388): inactive
Activity (Cryptococcus neoformans): inactive
Activity (Micrococcus luteus [3]): inactive
Activity (Neisseria gonorrhoeae): inactive
Activity (Candida albicans): inactive
Activity (Escherichia coli): inactive
Activity (Streptococcus pneumoniae): inactive
Activity (Staphylococcus aureus): inactive
